According to ChEMBL document CHEMBL4834426, “Antimalarial Benzimidazole Derivatives Incorporating Phenolic Mannich Base Side Chains Inhibit Microtubule and Hemozoin Formation: Structure-Activity Relationship and In Vivo Oral Efficacy Studies” (J Med Chem, 2021):
≈ marks a conversion by molar mass, not a printed value.

Tests used:
Plasmodium falciparum [1] = assay: Antiplasmodial activity against […] Plasmodium falciparum NF54 early gametocytes transfected with GFP-Luc […] at 5 uM incubated for 48 hrs by microscopy based luciferase reporter gene assay relative to control; type: functional
Summary of the method: (§1)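 NF54-Pfs16-GFP-Luc gametocytes, assays set up day 5 (early, stage II/III) or day 10 (late, stage IV/V). Culture at 2−3% gametocytemia, 1.5% hematocrit, 48 h drug exposure at 37 °C under 90% N₂/5% O₂/5% CO₂. Lysates mixed with luciferin; bioluminescence read with 10 s integration. Dual-point: one biological repeat in technical triplicate. Methylene blue (5 μM) reference.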

Plasmodium falciparum [2] = assay: Antiplasmodial activity against […] Plasmodium falciparum NF54 early gametocytes transfected with GFP-Luc […] incubated for 48 hrs by microscopy based luciferase reporter gene assay relative to control; type: functional, organism-based; details: NF54, 48 h
Summary of the method: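 Transgenic NF54-Pfs16-GFP-Luc gametocytes, read by luciferase reporter. Early assays were set up on day 5 (50% stage II/50% stage III) and late assays on day 10 (40% stage IV/60% stage V). Luciferin was added to lysates at room temperature and bioluminescence read. Methylene blue (5 μM) was the reference. Single-point screens at 1 and 5 μM used n=1 in technical triplicate. IC₅₀ came from a normalized nonlinear fit, n≥3 in triplicate.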

Plasmodium falciparum [3] = assay: Antiplasmodial activity against […] Plasmodium falciparum NF54 early gametocytes transfected with GFP-Luc […] at 1 uM incubated for 48 hrs by microscopy based luciferase reporter gene assay relative to control; type: functional; summary of the method: as §1
Plasmodium falciparum [4] = assay: Antimalarial activity against asexual blood stage drug-sensitive Plasmodium falciparum NF54 infected in erythrocytes assessed as reduction in parasitemia incubated up to 72 hrs by [3H]hypoxanthine incorporation assay; type: functional, organism-based
Summary of the method: (§2)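 [³H]-Hypoxanthine incorporation assay (modified) on asexual blood-stage P. falciparum in vitro. IC₅₀ values are means of ≥2 independent experiments.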

[5] = Selectivity index, ratio of IC50 for Cytotoxicity against CHO cells assessed as inhibition of cell viability by MTT assay to IC50 for antimalarial activity against asexual blood stage Plasmodium falciparum NF54 assessed as reduction in parasitemia incubated up to 72 hrs by [3H]hypoxanthine incorporation assay; type: toxicity, cell-based; details: hamster, read-out: Selectivity Index
Summary of the method: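 Selectivity index is IC₅₀(CHO)/IC₅₀(NF54). […] IC₅₀ came from nonlinear dose-response fitting. Parasite IC₅₀ came from the [³H]-hypoxanthine assay.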

[6] = Metabolic stability in human liver microsomes assessed as compound remaining at 1 uM incubated for 30 mins by LC-MS/MS analysis; type: ADME, Microsome; details: read-out: Stabilty
Summary of the method: (§3)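 Single-point design: 1 μM compound with 0.4 mg/mL liver microsomes in 0.1 M phosphate buffer pH 7.4 for 30 min. Quenched with ice-cold acetonitrile containing carbamazepine internal standard, centrifuged, analyzed by LC−MS/MS. Percent remaining from internal-standard-corrected peak areas at 30 min versus 0 min. Propranolol, midazolam and MMV390048 as controls.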

Plasmodium falciparum [7] = assay: Antiplasmodial activity against […] Plasmodium falciparum NF54 late gametocytes transfected with GFP-Luc […] at 5 uM incubated for 48 hrs by microscopy based luciferase reporter gene assay relative to control; type: functional; summary of the method: as §1
[8] = Kinetic solubility of the compound in pH 6.5 incubated for 24 hrs by HPLC-DAD analysis; type: physicochemical; details: buffer, read-out: Kinetic_solubility
Summary of the method: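 Miniaturized shake-flask method. 10 mM DMSO stock dried down, phosphate buffer pH 6.5 added, shaken 24 h at 25 °C. Centrifuged 3500g for 15 min; supernatant analyzed by HPLC-DAD against 10−220 μM DMSO calibration curve. Reserpine, hydrocortisone and MMV390048 as controls.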

CHO = assay: Cytotoxicity against CHO cells assessed as inhibition of cell viability by MTT assay; type: cell-based; details: Cricetulus griseus
[9] = Resistance index, ratio of IC50 for antimalarial activity against asexual blood stage multi drug-resistant Plasmodium falciparum K1 to IC50 for antimalarial activity against asexual blood stage drug-sensitive Plasmodium falciparum NF54; type: functional
Summary of the method: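 Resistance index is IC₅₀(K1)/IC₅₀(NF54). Both IC₅₀s came from the [³H]-hypoxanthine incorporation assay, as means of ≥2 independent experiments.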

Plasmodium falciparum [10] = assay: Antimalarial activity against asexual blood stage multi drug-resistant Plasmodium falciparum K1 infected in erythrocytes assessed as reduction in parasitemia incubated up to 72 hrs by [3H]hypoxanthine incorporation assay; type: functional, organism-based; summary of the method: as §2
Plasmodium falciparum [11] = assay: Antiplasmodial activity against […] Plasmodium falciparum NF54 late gametocytes transfected with GFP-Luc […] at 1 uM incubated for 48 hrs by microscopy based luciferase reporter gene assay relative to control; type: functional; summary of the method: as §1
[12] = Metabolic stability in mouse liver microsomes assessed as compound remaining at 1 uM incubated for 30 mins by LC-MS/MS analysis; type: ADME, Microsome; details: read-out: Stabilty; summary of the method: as §3
[13] = Metabolic stability in rat liver microsomes assessed as compound remaining at 1 uM incubated for 30 mins by LC-MS/MS analysis; type: ADME, Microsome; details: read-out: Stabilty; summary of the method: as §3

| Compound | inhibition at 5 µM (Plasmodium falciparum [1]) [%] | IC50 (Plasmodium falciparum [2]) [nM] | inhibition at 1 µM (Plasmodium falciparum [3]) [%] | IC50 (Plasmodium falciparum [4]) [nM] | selectivity ratio at 72 h [5] | remaining at 0.5 h, 1 µM [6] [%] | inhibition at 5 µM (Plasmodium falciparum [7]) [%] | solubility kinetic at 24 h [8] [µM] | IC50 (CHO) [nM] | Ratio IC50 [9] | IC50 (Plasmodium falciparum [10]) [nM] | inhibition at 1 µM (Plasmodium falciparum [11]) [%] | remaining at 0.5 h, 1 µM [12] [%] | remaining at 0.5 h, 1 µM [13] [%] |
| --- | --- | --- | --- | --- | --- | --- | --- | --- | --- | --- | --- | --- | --- | --- |
| Cc1cc(CNC(C)(C)C)c(O)c(Nc2nc3cc(F)c(F)cc3n2Cc2ccc(C(F)(F)F)cc2)c1 | 96 | 520 | 60 | 250 | 40.2 | 90 | 73 | < 5 | 10000 | 0.6 | 150 | 0 | > 99 | 89 |
| CC(C)(C)NCc1cc(Cl)cc(Nc2nc3cc(F)c(F)cc3[nH]2)c1O | 16 | – | 0 | 260 | 153 | – | 0 | – | 39700 | 2.4 | 530 | 0 | – | – |
| CCNCc1cc(C)cc(Nc2nc3ccccc3n2Cc2ccc(C(F)(F)F)cc2)c1O | 95 | 990 | 30 | 780 | 24.1 | 98 | 14 | 35 (≈ 15.9 µg/mL) | 18800 | 0.39 | 300 | 0 | 52 | 51 |
| CCN(CC)Cc1ccc(C)c(Nc2nc3ccccc3n2Cc2ccc(F)cc2)c1O | 24 | – | 14 | 2270 | > 22 | – | 39 | – | > 50000 | 0.58 | 1320 | 0 | – | – |
| Cc1cc(CNC(C)(C)C)c(O)c(Nc2nc3c(Cl)cc(Cl)cc3[nH]2)c1 | 0 | – | 0 | 220 | 117 | – | 0 | – | 25800 | 1.81 | 400 | 0 | – | – |
| Cc1cc(CNC(C)(C)C)c(O)c(Nc2nc3ccccc3[nH]2)c1 | 47 | – | 0 | 200 | 166 | – | 39 | – | 33300 | 3.95 | 790 | 22 | – | – |
| CCN(CC)Cc1cccc(Nc2nc3ccccc3n2Cc2ccc(C(F)(F)F)cc2)c1O | 93 | 1450 | 71 | 440 | > 113 | – | 56 | – | > 50000 | 0.3 | 130 | 35 | – | – |
| CC(C)(C)NCc1cc(Cl)cc(Nc2nc3ccccc3[nH]2)c1O | 0 | – | 0 | 270 | > 185 | – | 0 | – | > 50000 | 2.33 | 630 | 0 | – | – |
| CCN(CC)Cc1cc(C)cc(Nc2nc3ccccc3n2Cc2ccc(F)cc2)c1O | 97 | 880 | 81 | 550 | 34 | – | 58 | – | 18700 | 0.38 | 210 | 41 | – | – |
| CC(C)(C)NCc1cc(Cl)cc(Nc2nc3ccccc3n2Cc2ccc(C(F)(F)F)cc2)c1O | 92 | 590 | 44 | 280 | 130 | 81 | 0 | < 5 | 36300 | 0.21 | 60 | 0 | 36 | 9 |
| CCN(CC)Cc1cc(Nc2nc3ccccc3n2Cc2ccc(F)cc2)ccc1O | 59 | – | 33 | 680 | 17.6 | – | 39 | – | 12000 | 2.87 | 1950 | 11 | – | – |
| CCN(CC)Cc1ccc(C)c(Nc2nc3ccccc3[nH]2)c1O | 32 | – | 3 | 860 | > 58 | – | 31 | – | > 50000 | 1.88 | 1620 | 34 | – | – |
| CCN(CC)Cc1cc(Nc2nc3ccccc3[nH]2)ccc1O | 9 | – | 30 | 800 | > 62 | – | 28 | – | > 50000 | 9.09 | 7270 | 0 | – | – |
| CCN(CC)Cc1ccc(Nc2nc3ccccc3n2Cc2ccc(F)cc2)cc1O | 15 | – | 12 | 640 | 71.5 | – | 36 | – | 45800 | 2 | 1280 | 31 | – | – |
| CCN(CC)Cc1cc(C)cc(Nc2nc3ccccc3n2Cc2ccc(C(F)(F)F)cc2)c1O | 97 | 110 | 91 | 190 | 154 | 36 | 62 | < 5 | 29300 | 0.32 | 60 | 41 | < 7 | < 7 |
| CC(C)(C)NCc1cc(C(C)(C)C)cc(Nc2nc3cc(F)c(F)cc3[nH]2)c1O | 0 | – | 0 | 150 | 228 | – | 0 | – | 34200 | 1.87 | 280 | 0 | – | – |
| CCN(CC)Cc1cccc(Nc2nc3ccccc3n2Cc2ccc(F)cc2)c1O | 91 | 2230 | 65 | 360 | > 136 | – | 58 | – | > 50000 | 0.5 | 180 | 36 | – | – |
| CCN(CC)Cc1c(Cl)ccc(Nc2nc3ccccc3n2Cc2ccc(C(F)(F)F)cc2)c1O | 59 | 3060 | 7 | 1840 | > 27 | – | 1 | – | > 50000 | 0.21 | 380 | 5 | – | – |
| CCN(CC)Cc1cc(C)cc(Nc2nc3ccccc3n2Cc2ccc(C#N)cc2)c1O | 98 | – | 39 | 650 | 21.8 | – | 52 | – | 14200 | 0.71 | 460 | 15 | – | – |
